Results as given in ChEMBL document CHEMBL3774372, “Design, physico-chemical properties and biological evaluation of some new N-[(phenoxy)alkyl]- and N-{2-[2-(phenoxy)ethoxy]ethyl}aminoalkanols as anticonvulsant agents” (Bioorg Med Chem, 2016).
Active and inactive are the calls of the source. The calls are words filed in the database; no cut-off is given here.

Experiments:
Mus musculus [1] = experiment: Anticonvulsant activity in mouse assessed as protection against 6 Hz psychomotor seizure at 40 mg/kg, ip after 0.5 hrs; type: functional, organism-based
Outline: (§1)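 Suspension in 0.5% methylcellulose given ip to mice; corneal stimulation with 0.2 ms monopolar rectangular pulses at 6 Hz for 3 s from a constant current device, mice restrained then released to observation cage. Protected if normal exploratory behaviour resumed within 10 s of stimulation. Scored as protected/tested, 4 mice per group.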

Rattus norvegicus [2] = experiment: Anticonvulsant activity in rat assessed as protection against maximal electric shock-induced seizures at 30 mg/kg, po measured after […]; type: functional, organism-based
Rattus norvegicus [3] = experiment: Anticonvulsant activity in rat assessed as protection against maximal electric shock-induced seizures at 30 mg/kg, ip measured after […]; type: functional, organism-based
Mus musculus [4] = experiment: Anticonvulsant activity in mouse assessed as protection against 6 Hz psychomotor seizure at 20 mg/kg, ip after 1 hr; type: functional, organism-based; outline: as §1
[5] = molecular target: Prostacyclin receptor (Homo sapiens) (UniProt P43119); experiment: Displacement of [3H]iloprost from human recombinant Prostanoid IP receptor expressed in HEK293 cells at 10^-5 M; type: cell-based
Outline: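 Radioligand displacement screen with the test agent at a single 10^-5 M concentration; receptor source and radioligand per target as tabulated (recombinant human cell lines or rat cerebral cortex/urinary bladder).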

Mus musculus [6] = experiment: Anticonvulsant activity in mouse assessed as protection against maximal electric shock-induced seizures at 10 mg/kg, ip measured after 0.5 hrs; type: functional, organism-based
Outline: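 Mice dosed ip with suspension in 0.5% methylcellulose; maximal electroshock applied at the listed time after dosing. Protection = abolition of hindlimb tonic extension component of seizure; reported as animals protected/animals tested.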

Rattus norvegicus [7] = experiment: Anticonvulsant activity in pilocarpine-induced status epilepticus Sprague-Dawley rat model at 30 mg/kg, ip after […] during post stage 3 seizure; type: functional, organism-based
[8] = Ratio of drug level in brain to plasma in CD1 mouse at 12.92 mg/kg, ip administered as single dose measured after 30 mins by LC/ESI-MS/MS analysis; type: ADME, organism-based; settings: brain and plasma, read-out: BPR
Mus musculus [9] = experiment: AUMC (0 to infinity) in CD1 mouse plasma at 1 mg/kg, iv measured up to 240 mins by LC/ESI-MS/MS analysis; type: ADME, organism-based; settings: in vivo, 4 h
Outline: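 Male CD1 mice fasted overnight, single iv dose 1 mg/kg; sampled at 0, 5, 15, 30, 60, 120 and 240 min (one sample per mouse, four mice per time), under ketamine/xylazine. Heparinized plasma quantified by validated LC/ESI-MS/MS; non-compartmental moment method; AUMC extrapolated to infinity using terminal rate constant from log-linear regression.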

[10] = Tmax in CD1 mouse brain at 1 mg/kg, iv measured up to 240 mins by LC/ESI-MS/MS analysis; type: ADME, organism-based
Mus musculus [11] = experiment: Initial plasma concentration in CD1 mouse at 1 mg/kg, iv measured up to 240 mins by LC/ESI-MS/MS; type: ADME, organism-based; settings: in vivo, 4 h
[12] = Absolute bioavailability in CD1 mouse plasma at 12.92 mg/kg, ip measured up to 240 mins by LC/ESI-MS/MS analysis; type: ADME, organism-based
[13] = Ratio of drug level in brain to plasma in CD1 mouse at 12.92 mg/kg, ig administered as single dose measured after 30 mins by LC/ESI-MS/MS analysis; type: ADME, organism-based; settings: brain and plasma, po, read-out: BPR
[14] = AUC (0 to infinity) in CD1 mouse brain at 12.92 mg/kg, ip measured up to 240 mins by LC/ESI-MS/MS analysis; type: ADME, organism-based; design: dose 12.92 mg/kg, route intraperitoneal, time infinity
Vibrio harveyi [15] = experiment: Mutagenicity in Vibrio harveyi BB7 assessed as number of colonies after 48 hrs (reference value: 13 to 14 no_unit); type: ADME, organism-based; settings: in vivo
Outline: (§2)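 Vibrio harveyi mutagenicity test: test compound was added to exponentially growing cultures (A600 = 0.1, 30 °C) and grown to OD600 0.3–0.4. Then 5 × 10^6 cells were plated on BOSS agar with neomycin (final 100 µg/mL) and incubated 48 h at 30 °C. Neomycin-resistant colonies were counted. Triplicate; controls were water, DMSO and NQNO 40 ng/mL.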

[16] = MRT in CD1 mouse plasma at 1 mg/kg, iv measured up to 240 mins by LC/ESI-MS/MS analysis; type: ADME, organism-based
[17] = Ratio of drug level in brain to plasma in CD1 mouse at 12.92 mg/kg, ip administered as single dose measured after 240 mins by LC/ESI-MS/MS analysis; type: ADME, organism-based; settings: brain and plasma, read-out: BPR
[18] = MRT in CD1 mouse brain at 1 mg/kg, iv measured up to 240 mins by LC/ESI-MS/MS analysis; type: ADME, organism-based
hERG (KCNH2) = hERG (KCNH2) (Homo sapiens, UniProt Q12809); experiment: Displacement of [3H]astemizole from human recombinant ERG expressed in HEK293 cells at 10^-4 M; type: cell-based; settings: HEK293 cells that express human recombinant ERG, probe [3H]astemizole
Mus musculus [19] = experiment: Neurotoxicity in mouse at 100 mg/kg, ip after 0.5 hrs by rotarod test; type: toxicity, organism-based; settings: in vivo
Outline: (§3)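 Mice were dosed ip with compound suspended in 0.5% methylcellulose. Rotarod: a 1 in. knurled rod turning at 6 rpm. Neurotoxicity was scored as failure to stay on the rod for at least 1 min in each of three trials. Results are given as the number of animals affected out of the number tested.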

[20] = Tmax in CD1 mouse brain at 12.92 mg/kg, ip measured up to 240 mins by LC/ESI-MS/MS analysis; type: ADME, organism-based
Rattus norvegicus [21] = experiment: Toxicity in pilocarpine-induced status epilepticus Sprague-Dawley rat assessed as death at 400 mg/kg, ip; type: organism-based; settings: in vivo
Outline: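 Pilocarpine 50 mg/kg ip given to male Sprague-Dawley rats (150–180 g). At the first stage 3–5 seizure (Racine scale), compound was given ip to groups of 8. Deaths and protection were recorded at 0.25–4 h; weight change was measured 24 h after the first stage 3 seizure.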

Vibrio harveyi [22] = experiment: Mutagenicity in Vibrio harveyi BB7X assessed as number of colonies after 48 hrs (reference value: 15 to 16 no_unit); type: ADME, organism-based; settings: in vivo; outline: as §2
[23] = MRT in CD1 mouse brain at 12.92 mg/kg, ig measured up to 240 mins by LC/ESI-MS/MS analysis; type: ADME, organism-based; settings: po
Vibrio harveyi [24] = experiment: Antimutagenic activity against Vibrio harveyi BB7XM assessed as inhibition of NQNO-induced mutagenicity after 48 hrs; type: functional
Outline: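 V. harveyi cultures grown exponentially to A600 0.1 at 30 °C, exposed to test compound for 15 min, then to NQNO, and grown on to A600 0.3–0.4. 5 × 10⁶ cells plated on BOSS agar with neomycin (100, final). Neomycin-resistant colonies counted after 48 h at 30 °C. Result given as % inhibition of NQNO mutagenicity; three independent repeats.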

[25] = MRT in CD1 mouse brain at 12.92 mg/kg, ip measured up to 240 mins by LC/ESI-MS/MS analysis; type: ADME, organism-based
Mus musculus [26] = experiment: Neurotoxicity in mouse at 30 mg/kg, ip after 0.5 hrs by rotarod test; type: toxicity, organism-based; settings: in vivo; outline: as §3
[27] = Ratio of drug level in brain to plasma in CD1 mouse at 12.92 mg/kg, ig administered as single dose measured after 120 mins by LC/ESI-MS/MS analysis; type: ADME, organism-based; settings: brain and plasma, po, read-out: BPR

Prostacyclin receptor (Homo sapiens), sequence (P43119 whole entry): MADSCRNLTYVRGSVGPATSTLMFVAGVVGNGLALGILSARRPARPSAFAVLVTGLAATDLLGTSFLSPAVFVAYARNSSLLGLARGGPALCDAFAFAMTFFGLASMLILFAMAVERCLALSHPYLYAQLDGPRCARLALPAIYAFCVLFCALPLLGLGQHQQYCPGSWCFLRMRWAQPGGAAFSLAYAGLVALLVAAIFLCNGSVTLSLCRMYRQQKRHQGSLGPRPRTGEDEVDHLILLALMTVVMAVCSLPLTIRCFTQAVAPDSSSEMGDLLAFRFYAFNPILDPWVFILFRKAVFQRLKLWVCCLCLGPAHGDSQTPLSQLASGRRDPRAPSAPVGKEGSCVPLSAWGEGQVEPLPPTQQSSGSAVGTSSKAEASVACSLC
hERG (KCNH2), sequence (Q12809 whole entry): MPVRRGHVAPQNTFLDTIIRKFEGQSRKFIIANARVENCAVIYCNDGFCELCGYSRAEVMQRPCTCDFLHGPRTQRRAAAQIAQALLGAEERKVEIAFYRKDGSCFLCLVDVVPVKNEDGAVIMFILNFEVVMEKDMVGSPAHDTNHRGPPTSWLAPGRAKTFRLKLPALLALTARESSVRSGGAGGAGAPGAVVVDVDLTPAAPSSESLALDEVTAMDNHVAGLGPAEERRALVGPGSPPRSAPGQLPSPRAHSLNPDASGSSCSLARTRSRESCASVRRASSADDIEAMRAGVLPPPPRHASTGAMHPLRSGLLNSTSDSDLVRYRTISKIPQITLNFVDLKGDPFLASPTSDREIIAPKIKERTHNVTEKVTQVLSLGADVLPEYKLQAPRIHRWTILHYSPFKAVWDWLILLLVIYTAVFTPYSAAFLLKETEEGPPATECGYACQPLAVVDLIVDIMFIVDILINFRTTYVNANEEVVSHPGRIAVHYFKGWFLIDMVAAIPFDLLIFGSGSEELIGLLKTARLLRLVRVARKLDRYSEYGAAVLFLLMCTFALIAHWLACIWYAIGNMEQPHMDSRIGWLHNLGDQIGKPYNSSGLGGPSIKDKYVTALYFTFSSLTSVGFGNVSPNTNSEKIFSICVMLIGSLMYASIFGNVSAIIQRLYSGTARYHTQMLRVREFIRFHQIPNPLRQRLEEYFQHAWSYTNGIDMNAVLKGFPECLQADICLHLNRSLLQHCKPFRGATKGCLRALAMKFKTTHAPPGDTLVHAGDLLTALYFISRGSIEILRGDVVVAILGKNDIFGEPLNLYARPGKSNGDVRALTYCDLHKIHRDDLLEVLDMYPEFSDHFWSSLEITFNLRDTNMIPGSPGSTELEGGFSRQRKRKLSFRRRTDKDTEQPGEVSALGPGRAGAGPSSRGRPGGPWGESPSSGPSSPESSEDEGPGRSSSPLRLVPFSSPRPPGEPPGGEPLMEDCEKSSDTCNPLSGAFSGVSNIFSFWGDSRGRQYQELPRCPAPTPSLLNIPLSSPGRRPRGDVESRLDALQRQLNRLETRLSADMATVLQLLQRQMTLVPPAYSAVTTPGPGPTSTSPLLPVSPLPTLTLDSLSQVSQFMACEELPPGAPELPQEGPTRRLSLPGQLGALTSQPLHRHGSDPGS

Cc1cccc(C)c1OCCOCCN[C@@H](C)CO
Activity (Mus musculus [1]): Active
Activity (Rattus norvegicus [2]): inactive
Activity (Rattus norvegicus [3]): Active
Activity (Mus musculus [4]): inactive
inhibition [5]: -6%
Activity (Mus musculus [6]): inactive

Cc1cccc(C)c1OCCOCCN[C@H](C)CO
Activity (Rattus norvegicus [7]): inactive

Cc1cccc(C)c1OCCOCCN[C@H](C)CO.Cl
Kp at 0.5 h [8]: 4.25
AUMC (Mus musculus [9]): 956 ng·h²/mL
Tmax [10]: 5 min
C0 (Mus musculus [11]): 2200 ng/mL
bioavailability [12]: 6.78%
Kp at 0.5 h [13]: 2.12
AUC(0-inf) [14]: 2160 ng·h/mL
Activity (Vibrio harveyi [15]): 20
MRT [16]: 55.6 min
Kp at 4 h [17]: 1.94
MRT [18]: 50.1 min
inhibition at 100 µM (hERG (KCNH2)): 3.6%
Activity (Mus musculus [19]): Toxic
Tmax [20]: 15 min
Activity (Rattus norvegicus [21]): Non-toxic
Activity (Vibrio harveyi [22]): 25
MRT [23]: 73.8 min
inhibition (INH) (Vibrio harveyi [24]): 41%
MRT [25]: 83.1 min
Activity (Mus musculus [26]): Non-toxic
Kp at 2 h [27]: 3.18
